Test results: publication PMC7479925 (Journal of medicinal chemistry, 2012)
Where two headings read alike, the source gives them in different places.

What was measured:
Tdp1 [1] = target: T1, Tdp1 (Homo sapiens, UniProt Q9NUW8); test: Tdp1 gel-based assay with recombinant human Tdp1 and N14Y DNA substrate; type: biochemical; details: for Tdp1 inhibition (in words): highest tested concentration 333 μM
[2] = test system: N14Y oligomer (biotin-[…]-Tyr); test: SPR binding to immobilized tyrosyl-labeled oligonucleotide; details: dilution series 0.39-50 μM
Tdp1 [3] = target: T1, Tdp1; test: SPR binding to immobilized Tdp1; details: dilution series 0.39-50 μM
How it was run: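 Tdp1 (1 μM) was pre-bound for 20 min with 2 μM 3′-phosphate 14-mer oligo in 10 mM Na acetate pH 4.5 to shield active-site amines, then amine-coupled to a CM5 chip (~6000 RU), with a Tdp1-free reference surface. Test compound was injected at 30 μL/min, 25 °C, in 50 mM Tris/HCl pH 7.5, 80 mM KCl, 5% DMSO. Referencing used buffer cycles and a DMSO calibration; NaCl/DMSO regeneration.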

T1 sequence (Q9NUW8 whole entry): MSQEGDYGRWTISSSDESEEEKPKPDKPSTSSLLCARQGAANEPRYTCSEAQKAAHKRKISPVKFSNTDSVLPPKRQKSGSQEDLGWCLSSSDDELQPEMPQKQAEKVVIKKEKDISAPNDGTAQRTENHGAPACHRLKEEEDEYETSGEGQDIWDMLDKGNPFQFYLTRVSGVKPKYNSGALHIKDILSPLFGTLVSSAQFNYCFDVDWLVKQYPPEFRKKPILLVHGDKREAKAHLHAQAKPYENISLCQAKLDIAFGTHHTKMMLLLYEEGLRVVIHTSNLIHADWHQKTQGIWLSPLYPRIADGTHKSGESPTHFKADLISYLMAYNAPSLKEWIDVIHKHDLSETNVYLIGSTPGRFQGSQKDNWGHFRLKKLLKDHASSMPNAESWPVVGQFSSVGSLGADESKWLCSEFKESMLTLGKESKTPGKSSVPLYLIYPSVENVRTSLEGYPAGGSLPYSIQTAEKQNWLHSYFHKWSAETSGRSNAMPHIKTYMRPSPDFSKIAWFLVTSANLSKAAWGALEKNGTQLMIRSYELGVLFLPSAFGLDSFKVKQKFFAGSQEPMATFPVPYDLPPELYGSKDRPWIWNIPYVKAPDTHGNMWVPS

| Compound | Tdp1 inhibition (in words) (Tdp1 [1]) | IC50 (Tdp1 [1]) [µM] | other results |
| --- | --- | --- | --- |
| N#C/C(=C\c1ccc(O)c(O)c1)C(=O)O [Compound 4] | completely inactive | – | – |
| N#C/C(=C\c1ccc(O)c(O)c1)C(N)=O [Compound 5] | completely inactive | – | – |
| N#C/C(=C\c1ccc(O)c(O)c1)C(=O)NCc1ccccc1 [Compound 6] | completely inactive | – | – |
| N#CC(C#N)=Cc1cc(O)c(O)c(O)c1 [Compound 7] | completely inactive | – | – |
| O=C1/C(=C/c2ccc3[nH]ccc3c2)NC(=S)N1c1ccccc1 [Compound 34, (Z)-5-((1H-Indol-5-yl)methylene)-3-phenyl-2-thioxoimidazolidin-4-one] | – | 111 to 333 | – |
| O=C1NC(=S)N(Cc2ccccc2)/C1=C\c1ccc(F)cc1 [Compound 37, (Z)-1-Benzyl-5-(4-fluorobenzylidene)-2-thioxoimidazolidin-4-one] | – | 111 to 333 | – |
| O=C1NC(=O)/C(=C/c2ccc(O)c(O)c2)S1 [Compound 39, (Z)-5-(3,4-Dihydroxybenzylidene)thiazolidine-2,4-dione] | – | 111 to 333 | – |
| O=C1NC(=S)/C(=C/c2ccc(O)c(O)c2O)S1 [Compound 50, (Z)-4-Thioxo-5-(2,3,4-trihydroxybenzylidene)thiazolidin-2-one] | – | – | binding to N14Y oligomer (SPR) [2]: No binding; binding to Tdp1 (SPR) (Tdp1 [3]): concentration-dependent binding |
| O=C1NC(=S)/C(=C/c2ccc(P(=O)(O)O)cc2)S1 [Compound 74, (Z)-(4-((2-Oxo-4-thioxothiazolidin-5-ylidene)methyl)phenyl)-phosphonic Acid] | – | – | fold improvement in potency over 44 (Tdp1 [1]; Tdp1 IC50 vs compound 44): 7.3 fold |
| (Z)-5-(2-Bromobenzylidene)-4-thioxothiazolidin-2-one [Compound 62] | – | – | IC50 (Tdp1 [1]; read-out: Tdp1 IC50, recombinant human Tdp1, gel-based assay): 30 ± 12 µM |
